Data from article PMC6045484 (ACS Omega, 2018).
Converted amounts (≈) assume the structure as drawn.

Key:
[1] = tested on: SK-MEL, KB, BT-549, SK-OV-3, VERO and LLC-PK1 cells; assay: cytotoxicity, neutral red uptake assay; type: cell-based, mammalian; details: highest test concentration 4760 ng/mL
How it was run: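 Cells seeded at 25 000/well and allowed 24 h to reach confluence. Test compound was then added and incubated 48 h. Viable cells were counted by a modified neutral red uptake method. The panel was four human cancer lines and two noncancerous mammalian kidney lines. Doxorubicin served as positive control and DMSO as negative control.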

SA (ATCC29213) = assay: in vitro antibacterial activity; type: cell-based; details: Staphylococcus aureus; for IC50: ATCC29213, read-out: IC50 (concentration that affords 50% growth inhibition), SA; for MBC: ATCC29213, read-out: MBC (minimum bactericidal concentration), SA; for MIC: ATCC29213, read-out: MIC, SA
How it was run: (§1)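 Test compound serially diluted in 20% DMSO/saline and plated in duplicate, up to 20 μg/mL. Inoculum in cation-adjusted Mueller–Hinton broth, pH 7.3, set by OD630 to 5 × 10^5 CFU/mL. Incubated 16–20 h at 35 °C; 530 nm read before and after. IC50 is 50% growth inhibition; MIC is no detectable growth. MBC from clear wells subcultured on agar. Ciprofloxacin control.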

P. falciparum (D6) = assay: in vitro antimalarial activity, plasmodial LDH; type: cell-based, Plasmodium falciparum; details: Plasmodium falciparum, D6, 72 h, read-out: P. falciparum (D6) IC50
A. fumigatus ATCC 90906 = assay: in vitro antifungal activity; type: cell-based, Aspergillus fumigatus; details: Aspergillus fumigatus; for IC50: ATCC90906, read-out: A. fumigatus IC50; for MFC: ATCC90906, read-out: A. fumigatus MFC; for MIC: ATCC90906, read-out: A. fumigatus MIC
How it was run: (§2)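 Modified NCCLS broth method in Sabouraud dextrose. Inoculum set by OD630 to 1.5 × 10^3 CFU/mL. Test compound serially diluted in 20% DMSO/saline, duplicate wells, up to 20 μg/mL. Incubated 70–74 h at 35 °C; 530 nm read before and after. IC50 is 50% growth inhibition; MIC is no detectable growth. MFC from clear wells subcultured on agar. Amphotericin B control.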

C. neoformans ATCC90113 = assay: in vitro antifungal activity; type: cell-based, Cryptococcus neoformans; details: Cryptococcus neoformans; for IC50: ATCC90113, read-out: C. neoformans IC50; for MFC: ATCC90113, read-out: C. neoformans MFC; for MIC: ATCC90113, read-out: C. neoformans MIC
How it was run: as §2

[2] = tested on: L. donovani promastigotes; assay: in vitro antileishmanial activity, alamarBlue assay; type: cell-based, Leishmania donovani; details: Leishmania donovani, 48 h; for IC50: read-out: L. donovani IC50, promastigotes, 48 h; for IC90: read-out: L. donovani IC90, promastigotes, 48 h
[3] = tested on: M. intracellulare (ATCC23068); assay: in vitro antibacterial activity, modified alamarBlue procedure; type: cell-based, Mycobacterium intracellulare; details: Mycobacterium intracellulare; for IC50: ATCC23068, read-out: IC50 (concentration that affords 50% growth inhibition), M. intracellulare; for MBC: ATCC23068, read-out: MBC (minimum bactericidal concentration), M. intracellulare; for MIC: ATCC23068, read-out: MIC, M. intracellulare
How it was run: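 Modified alamarBlue microplate method. Test compound serially diluted in 20% DMSO/saline, duplicate wells, up to 20 μg/mL. Inoculum 2.0 × 10^6 CFU/mL in Middlebrook 7H9 with OADC, pH 7.3, containing 5% alamarBlue. Incubated 70–74 h at 37 °C, 10% CO2; fluorescence 544ex/590em read before and after. MIC: no blue-to-pink change. MBC by subculturing blue wells on agar. Ciprofloxacin control.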

P. falciparum (W2) = assay: in vitro antimalarial activity, plasmodial LDH; type: cell-based, Plasmodium falciparum; details: Plasmodium falciparum, W2, 72 h, read-out: P. falciparum (W2) IC50, CQ-resistant W2 strain, 72 h
How it was run: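 P. falciparum-infected erythrocytes (2% parasitemia, 2% hematocrit) in RPMI 1640 with 10% human serum and 60 μg/mL amikacin. Exposed to test compound dilutions for 72 h at 37 °C under 90% N2/5% O2/5% CO2. LDH measured with Malstat reagent (30 min, room temperature), then NBT/PES for 1 h in the dark, stopped with 5% acetic acid, read at 650 nm. IC50 from dose-response curves.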

MRSA (ATCC33591) = assay: in vitro antibacterial activity; type: cell-based, methicillin-resistant Staphylococcus aureus; details: Staphylococcus aureus, ATCC33591|MRSA, read-out: MIC, MRSA
How it was run: as §1

C. albicans ATCC90028 = assay: in vitro antifungal activity; type: cell-based, Candida albicans; details: Candida albicans; for IC50: ATCC90028, read-out: C. albicans IC50; for MFC: ATCC90028, read-out: C. albicans MFC; for MIC: ATCC90028, read-out: C. albicans MIC
How it was run: as §2

## CCCCCCOc1c(OC)cc(NC(C)CCCN)c2nc(C(C)(C)C)cc(C)c12 (stereo not drawn) [compound 52, N^4-(5-Hexyloxy-2-tert-butyl-6-methoxy-4-methylquinolin-8-yl)pentane-1,4-diamine]
[1]
  cytotoxicity CTX: NC (NC, not cytotoxic up to 4760 ng/mL (4.76 μg/mL))
SA (ATCC29213)
  IC50: 2.83 µg/mL (≈ 6.59 µM)
  MBC: 5 µg/mL (≈ 11.6 µM)
  MIC: 5 µg/mL (≈ 11.6 µM)
P. falciparum (D6)
  IC50: > 4.76 µg/mL
A. fumigatus ATCC 90906
  IC50: 19 µg/mL (≈ 44.2 µM)
  MFC: > 20 µg/mL
  MIC: > 20 µg/mL
C. neoformans ATCC90113
  IC50: 0.84 µg/mL (≈ 1.96 µM)
  MFC: 2.5 µg/mL (≈ 5.82 µM)
  MIC: 1.25 µg/mL (≈ 2.91 µM)
[2]
  IC50: 1.77 µg/mL (≈ 4.12 µM)
  IC90: 2.55 µg/mL (≈ 5.94 µM)
[3]
  IC50: 3.43 µg/mL (≈ 7.98 µM)
  MBC: 5 µg/mL (≈ 11.6 µM)
  MIC: 5 µg/mL (≈ 11.6 µM)
P. falciparum (W2)
  IC50: > 4.76 µg/mL
MRSA (ATCC33591)
  MIC: 5 µg/mL (≈ 11.6 µM)
C. albicans ATCC90028
  IC50: 5.91 µg/mL (≈ 13.8 µM)
  MFC: 10 µg/mL (≈ 23.3 µM)
  MIC: 10 µg/mL (≈ 23.3 µM)

## CCCCCCCOc1c(OC)cc(NC(C)CCCN)c2nc(C(C)(C)C)cc(C)c12 (stereo not drawn) [compound 53, N^4-(5-Heptyloxy-2-tert-butyl-6-methoxy-4-methylquinolin-8-yl)pentane-1,4-diamine]
[1]
  cytotoxicity CTX: NC (NC, not cytotoxic up to 4760 ng/mL (4.76 μg/mL))
SA (ATCC29213)
  IC50: 1.33 µg/mL (≈ 3 µM)
  MBC: 5 µg/mL (≈ 11.3 µM)
  MIC: 2.5 µg/mL (≈ 5.63 µM)
P. falciparum (D6)
  IC50: 2 µg/mL (≈ 4.51 µM)
A. fumigatus ATCC 90906
  IC50: 19.3 µg/mL (≈ 43.5 µM)
  MFC: > 20 µg/mL
  MIC: > 20 µg/mL
C. neoformans ATCC90113
  IC50: 0.67 µg/mL (≈ 1.51 µM)
  MFC: 1.25 µg/mL (≈ 2.82 µM)
  MIC: 1.25 µg/mL (≈ 2.82 µM)
[2]
  IC50: 0.84 µg/mL (≈ 1.89 µM)
  IC90: 1.95 µg/mL (≈ 4.4 µM)
[3]
  IC50: 3.12 µg/mL (≈ 7.03 µM)
  MBC: 5 µg/mL (≈ 11.3 µM)
  MIC: 5 µg/mL (≈ 11.3 µM)
P. falciparum (W2)
  IC50: 1.3 µg/mL (≈ 2.93 µM)
MRSA (ATCC33591)
  MIC: 2.5 µg/mL (≈ 5.63 µM)
C. albicans ATCC90028
  IC50: 5.06 µg/mL (≈ 11.4 µM)
  MFC: 10 µg/mL (≈ 22.5 µM)
  MIC: 10 µg/mL (≈ 22.5 µM)

## CCCCCCCCOc1c(OC)cc(NC(C)CCCN)c2nc(C(C)(C)C)cc(C)c12 (stereo not drawn) [compound 54, N^4-(5-Octyloxy-2-tert-butyl-6-methoxy-4-methylquinolin-8-yl)pentane-1,4-diamine]
[1]
  cytotoxicity CTX: NC (NC, not cytotoxic up to 4760 ng/mL (4.76 μg/mL))
SA (ATCC29213)
  IC50: > 20 µg/mL
  MBC: > 20 µg/mL
  MIC: > 20 µg/mL
P. falciparum (D6)
  IC50: > 4.76 µg/mL
A. fumigatus ATCC 90906
  IC50: > 20 µg/mL
  MFC: > 20 µg/mL
  MIC: > 20 µg/mL
C. neoformans ATCC90113
  IC50: 9.96 µg/mL (≈ 21.8 µM)
  MFC: > 20 µg/mL
  MIC: > 20 µg/mL
[2]
  IC50: 9.74 µg/mL (≈ 21.3 µM)
  IC90: 15.6 µg/mL (≈ 34 µM)
[3]
  IC50: 18.6 µg/mL (≈ 40.6 µM)
  MBC: > 20 µg/mL
  MIC: > 20 µg/mL
P. falciparum (W2)
  IC50: > 4.76 µg/mL
MRSA (ATCC33591)
  MIC: > 20 µg/mL
C. albicans ATCC90028
  IC50: > 20 µg/mL
  MFC: > 20 µg/mL
  MIC: > 20 µg/mL

## COc1cc(NC(C)CCCN)c2nc(C(C)(C)C)ccc2c1Oc1ccc(Cl)c(Cl)c1 (stereo not drawn) [compound 55, N^4-(2-tert-Butyl-5-(3,4-dichlorophenoxy)-6-methoxyquinolin-8-yl)pentane-1,4-diamine]
[1]
  cytotoxicity CTX: NC (NC, not cytotoxic up to 4760 ng/mL (4.76 μg/mL))
SA (ATCC29213)
  IC50: 5.96 µg/mL (≈ 12.5 µM)
  MBC: 10 µg/mL (≈ 21 µM)
  MIC: 10 µg/mL (≈ 21 µM)
P. falciparum (D6)
  IC50: 0.14 µg/mL (≈ 0.294 µM)
A. fumigatus ATCC 90906
  IC50: > 20 µg/mL
  MFC: > 20 µg/mL
  MIC: > 20 µg/mL
C. neoformans ATCC90113
  IC50: 3.18 µg/mL (≈ 6.67 µM)
  MFC: 5 µg/mL (≈ 10.5 µM)
  MIC: 5 µg/mL (≈ 10.5 µM)
[2]
  IC50: 11 µg/mL (≈ 23.1 µM)
  IC90: > 40 µg/mL
[3]
  IC50: 9.51 µg/mL (≈ 20 µM)
  MBC: 20 µg/mL (≈ 42 µM)
  MIC: 20 µg/mL (≈ 42 µM)
P. falciparum (W2)
  IC50: 0.13 µg/mL (≈ 0.273 µM)
MRSA (ATCC33591)
  MIC: 10 µg/mL (≈ 21 µM)
C. albicans ATCC90028
  IC50: > 20 µg/mL
  MFC: > 20 µg/mL
  MIC: > 20 µg/mL
